Results on 98 compounds are retold here after ChEMBL document CHEMBL4513216, “Probing the Open Global Health Chemical Diversity Library for Multistage-Active Starting Points for Next-Generation Antimalarials” (ACS Infect Dis, 2020).

The nature of the data set: Toxicity liver stage against HepG2, at 10uM. The data set is classed as cell-based. The arrangement: test concentration 10 uM, cell line HepG2-A16-CD81EGFP. As to conditions: human, HepG2-A16-CD81EGFP cells; read-out: INHIBITION
The procedure, abridged:
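Uninfected HepG2-A16-CD81EGFP cells, 3 × 10^3 per well, 1536-well, plated on prespotted compound at 10 μM final, parasite-free screening media added to match infected plates; puromycin 10 μM positive, DMSO 0.5% negative; run in parallel with 48 h PbLuc assay at 37 °C, 5% CO2; viability by CellTiter-Glo luminescence, normalized to controls.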

Consider `O=C(NC[C@]1(O)CN(Cc2ncccc2F)C[C@H]1O)c1cc[nH]n1`, for which the cytotoxicity at 10 µM is -6.07%.

In the case of `Cc1noc(C)c1C(=O)N1C[C@@H]2CC[C@H]1CN(c1cnccn1)C2`, the cytotoxicity at 10 µM came to 8.32%.

For `O=C(NCc1ccc(CN2CCCC2)cc1)NCc1ccon1`, the cytotoxicity at 10 µM was -0.145%.

As for `Cn1[nH]c(C2CCCN(C(=O)CO)C2)cc1=O` (stereo not drawn), the cytotoxicity at 10 µM came out at 2.01%.

As for `CO[C@@H]1CC[C@H]2[C@H]1OCCN2CC1CCOCC1`, the cytotoxicity at 10 µM is -20.3%.

With `O=C(NC[C@]12COC[C@H]1CN(CC1CCOCC1)C2)c1ccco1`, the cytotoxicity at 10 µM is -72.1%.

With `Cc1ccccc1C(=O)N1CCC2(CC1)CC(c1cnn(C)c1)CO2` (stereo not drawn), the cytotoxicity at 10 µM was -75%.

Take `CCn1nc(C)cc1C(=O)N1CCCN(CCCc2ccccc2)CC1`: the cytotoxicity at 10 µM is -1.45%.

Take `O=C1COC2(CCN(C(=O)c3ccoc3)CC2)CN1Cc1ccccn1`: the cytotoxicity at 10 µM is -1.11%.

As to `COc1ccc(COCC(O)CNC(=O)c2cc(C)no2)cc1` (stereo not drawn), the cytotoxicity at 10 µM amounted to 0.742%.

For `CCC[C@@H]1CN(Cc2cc(C#N)n(C)c2C)C[C@H]1NS(C)(=O)=O`, the cytotoxicity at 10 µM is -132%.

On to `CCN(CCC(=O)OC)C(=O)c1cccc(Cn2nc(C)cc2C)c1`, for which the cytotoxicity at 10 µM is 7.59%.

Take `O=c1[nH]nc2c(S(=O)(=O)N3CCCCCC3)cccn12`: the cytotoxicity at 10 µM was found to be 2.1%.

On to `CCS(=O)(=O)N1CCc2c(cccc2NC(=O)NCCO)C1`, for which the cytotoxicity at 10 µM is -7.47%.

As for `Cc1cccc(C(=O)N2CCCN(Cc3cscn3)CC2)c1`, the cytotoxicity at 10 µM is -18.1%.

In the case of `CC(C(=O)O)N1CC2(CCC1=O)CCN(C/C=C/c1ccccc1)CC2` (stereo not drawn), the cytotoxicity at 10 µM is -1.72%.

In the case of `Cc1noc(C)c1CNCC1CCN(CC(O)c2ccccc2)CC1` (stereo not drawn), the cytotoxicity at 10 µM is -0.65%.

Regarding `COc1ccc(NC(=O)Cn2nc(C)c(C(C)=O)c2C)cc1`, the cytotoxicity at 10 µM is -3.66%.

Regarding `CC(=O)Nc1nc(C(=O)N2CCCC2c2noc(C)n2)cs1` (stereo not drawn), the cytotoxicity at 10 µM is -9.55%.

As to `CC(C)CC(=O)N1CC(=O)c2sc(NC3CCCCC3)nc2C1`, the cytotoxicity at 10 µM was -7%.

Take `CC(C)[C@@H]1CN(CCOc2ccccc2)C[C@H]1NS(=O)(=O)N(C)C`: the cytotoxicity at 10 µM was -43%.

In the case of `O=c1n(CCSCc2ccccc2Cl)nc2ccccn12`, the cytotoxicity at 10 µM was -7.68%.

Turning to `CCc1ccc(C(CNC(=O)c2c(C)noc2C)N(C)C)cc1` (stereo not drawn), the cytotoxicity at 10 µM is -7.83%.

Regarding `CCc1c(C)nc(-n2nc(C3CC3)cc2NC(C)=O)[nH]c1=O`, the cytotoxicity at 10 µM stood at 30.3%.

On to `CCCSCC(=O)N1CCC2(CC1)CC(c1ccccc1)CN(C)C2` (stereo not drawn), for which the cytotoxicity at 10 µM was -7.29%.

Turning to `Cc1nc(-c2ccc(Cl)cc2)n(CC(=O)NC(C)C)c(=O)c1CCO`, the cytotoxicity at 10 µM is -8.88%.

With `CCc1ncc2c(n1)CN(C(=O)CNC(=O)C(C)C)C2`, the cytotoxicity at 10 µM came out at 7.28%.

With `O=C(NCCCn1ccnc1)N1CCCC1c1cccs1` (stereo not drawn), the cytotoxicity at 10 µM was -8.31%.

`Cc1cc(CN2CCN(C(=O)NC(C)c3ccncc3)CC2)on1` (stereo not drawn): the cytotoxicity at 10 µM is -5.66%.

For `COCCN1C(=O)CCC12CCN(c1ncc(F)cn1)CC2`, the cytotoxicity at 10 µM was found to be 0.632%.

Regarding `Cc1nc(CN(C)C(=O)C2CCC(=O)N(CCN(C)C)C2)cs1` (stereo not drawn), the cytotoxicity at 10 µM came out at 8.08%.

Turning to `c1csc(CN2CCCn3cnc(CN4CCCC4)c3C2)c1`, the cytotoxicity at 10 µM was -72.7%.

With `O=C(COC1CCCC1)Nc1ncn(CC(=O)N2CCCCCC2)n1`, the cytotoxicity at 10 µM was -8.16%.

As to `CC(C)COC(=O)N1CCN(C(=O)c2ccc3nccn3c2)CC1`, the cytotoxicity at 10 µM was determined as 12.6%.

Regarding `CCc1nc(CN(C(C)=O)C2CCN(CCc3cnn(C)c3)C2)no1` (stereo not drawn), the cytotoxicity at 10 µM is -6.38%.

Regarding `CCOc1cc(F)ccc1NC1CCN(CC(F)(F)F)C1=O` (stereo not drawn), the cytotoxicity at 10 µM is -0.302%.

Take `COCC(=O)NCC1CCN(Cc2ccsc2)CC1`: the cytotoxicity at 10 µM is -3.88%.

On to `CC[C@H](N)C(=O)Nc1nn(CC(F)(F)F)c2cc(OC(C)C)ccc12`, for which the cytotoxicity at 10 µM was -2.8%.

Consider `Cc1cc(CCC(=O)N2CC[C@H](O)C2)ccc1Br`, for which the cytotoxicity at 10 µM came out at 2.35%.

On to `COc1ncccc1CNC(=O)Nc1cc(C)nn1C`, for which the cytotoxicity at 10 µM is -5.13%.

Take `CNC(=O)NCC(CO)Cc1cccc(OC(F)(F)F)c1` (stereo not drawn): the cytotoxicity at 10 µM was -1.28%.

For `CC(NCc1cnc(N2CCOCC2)nc1)c1ccc(Cl)s1` (stereo not drawn), the cytotoxicity at 10 µM is -4.9%.

For the compound `CC(C)c1nnc(NCc2ccsc2)o1`, the cytotoxicity at 10 µM is -0.19%.

For `CC(C)CCNC(=O)c1ccc(Cl)c(NS(C)(=O)=O)c1`, the cytotoxicity at 10 µM came out at 2.2%.

Regarding `CCc1ocnc1C(=O)N1CCC2(CCCN(CC(C)(C)C)C2=O)C1` (stereo not drawn), the cytotoxicity at 10 µM stood at 7.79%.

As for `Cc1nc(-c2ccncc2)ncc1C(C)NC(=O)CN1CCCCC1` (stereo not drawn), the cytotoxicity at 10 µM worked out at 1.47%.

For `CC(C)NC(=O)C1CCC2(CCN(Cc3cnn(C)c3)CC2)C1` (stereo not drawn), the cytotoxicity at 10 µM stood at 2.77%.

Regarding `c1cc(-c2c[nH]nc2C2CCCCC2)nc(N2CCCCCC2)n1`, the cytotoxicity at 10 µM amounted to 8.07%.

As for `CC(C)(C)Cc1nnc(NCc2cccc(C#N)c2)o1`, the cytotoxicity at 10 µM is -16.1%.

Regarding `c1ccc(N2CCC(NCCc3ccc(-n4cccn4)cc3)CC2)nc1`, the cytotoxicity at 10 µM worked out at 21.1%.

Regarding `Cn1ccnc1C(NCc1csc(Br)c1)c1ccccc1` (stereo not drawn), the cytotoxicity at 10 µM is -0.12%.

Regarding `Cc1nc2n(n1)CC(NCC(=O)NCC1(c3ccccc3)CC1)CC2` (stereo not drawn), the cytotoxicity at 10 µM is -6.52%.

Turning to `CCS(=O)(=O)N1CCCN(CCCOC)CC1`, the cytotoxicity at 10 µM worked out at 7.73%.

For the compound `CCCN(CC)Cn1ncc2cn(-c3ccccc3)nc2c1=O`, the cytotoxicity at 10 µM was 1.44%.

Take `CSCC(=O)N[C@H]1CC[C@H](Nc2nccc(-c3ccncc3)n2)C1`: the cytotoxicity at 10 µM came out at 11.8%.

With `O=C(c1ccc(Cl)cc1F)N1CCC(Cn2cc(CO)nn2)CC1`, the cytotoxicity at 10 µM was -1.36%.

Turning to `CCOCCCNC(=O)C1CCC(=O)N(CCc2ccc(Cl)cc2)C1` (stereo not drawn), the cytotoxicity at 10 µM was -0.591%.

In the case of `Cc1ccc(C(C(=O)NCc2n[nH]c(N)n2)N(C)C)cc1` (stereo not drawn), the cytotoxicity at 10 µM was 0.529%.

For the compound `O=C(O)CC(NC(=O)CCCc1cccs1)c1ccc(F)cc1` (stereo not drawn), the cytotoxicity at 10 µM is -2.99%.

For `c1ccc(CN2CCc3c(CNc4nccs4)n[nH]c3C2)nc1`, the cytotoxicity at 10 µM is -7.04%.

Regarding `CCS(=O)(=O)N1Cc2c(Cn3ccnc3)nn(C(C)C)c2C1`, the cytotoxicity at 10 µM turned out to be 11.5%.

`O=C(c1ccoc1)N1CCC2(C1)CN(c1nccs1)C2`: the cytotoxicity at 10 µM stood at 1.07%.

As to `COc1ccc2c(ccn2CCC(=O)Nc2n[nH]c(CC(C)C)n2)c1`, the cytotoxicity at 10 µM is 8.29%.

`CN(CC(=O)Nc1cccnc1)C1CCCN(c2cccnn2)C1` (stereo not drawn): the cytotoxicity at 10 µM is -2.42%.

On to `CCOCCNCc1cc(O)c2cc(C)ccc2n1`, for which the cytotoxicity at 10 µM was -2.04%.

`Cc1nc[nH]c1C(=O)N1CCCC2(C1)C(=O)N(C)c1ccccc12` (stereo not drawn): the cytotoxicity at 10 µM is -6.01%.

Turning to `CC(C)(C)c1nc(CN2CCN(C(=O)c3cnccn3)CC2)cs1`, the cytotoxicity at 10 µM was -5.92%.

For `CN1CC(=O)N(c2ccsc2)CC12CCN(Cc1cnn(C)c1)C2` (stereo not drawn), the cytotoxicity at 10 µM worked out at 0.0218%.

`Cc1ccc(CN2CCn3c(C(=O)N(C)C)cnc3C2)s1`: the cytotoxicity at 10 µM was 5.97%.

Turning to `Nc1cc(-c2ccc(C(=O)O)cc2O)c2cc[nH]c2n1`, the cytotoxicity at 10 µM stood at 10.3%.

With `CN(CCC#N)C(=O)Cn1nnnc1C(C)(C)C`, the cytotoxicity at 10 µM is -46.3%.

Turning to `Cc1ccc(C(=O)N2CCCC(NC(=O)C(C)C)C2)c(O)c1` (stereo not drawn), the cytotoxicity at 10 µM was -7.84%.

As for `CSc1ccc(NC(=O)NCC(O)C2CC2)cc1F` (stereo not drawn), the cytotoxicity at 10 µM came out at 6.32%.

Regarding `CCC(=O)N1CCC2(COCc3cnc(N4CCOCC4)nc32)C1` (stereo not drawn), the cytotoxicity at 10 µM is -66.2%.

Turning to `OC(COCc1cccs1)Cn1cc(Cl)cn1` (stereo not drawn), the cytotoxicity at 10 µM is -0.574%.

As for `COCCN1C[C@@H](C(=O)O)[C@H](c2ccccc2C)C1`, the cytotoxicity at 10 µM is 3%.

For the compound `Cc1nccn1-c1cc(CNC(=O)c2ccnc(N(C)C)c2)ccn1`, the cytotoxicity at 10 µM amounted to 2.32%.

As to `c1ccc(OCc2n[nH]c3c2CN(Cc2cccs2)C3)nc1`, the cytotoxicity at 10 µM came to 8.25%.

Regarding `CN(C)c1nc2c(c(N3CCC4(CCCNC4=O)C3)n1)CCCC2` (stereo not drawn), the cytotoxicity at 10 µM is -5.81%.

With `Cc1cccc(C(C(=O)NCCCc2ccncc2)N(C)C)c1` (stereo not drawn), the cytotoxicity at 10 µM is -8.38%.

With `CC(C)N1CCc2c(CN(C)Cc3ccco3)cncc2C1`, the cytotoxicity at 10 µM is -2.39%.

With `Nc1nccc(C2CCN(c3cnccn3)C2)n1` (stereo not drawn), the cytotoxicity at 10 µM amounted to 1.43%.

In the case of `CCc1ccc(S(=O)(=O)N2CCN(CCn3ccnc3)CC2)cc1`, the cytotoxicity at 10 µM was -8.81%.

`CCN1CCN(c2ccc(C(=O)NCc3cc(C)no3)cc2F)CC1`: the cytotoxicity at 10 µM was determined as 11.2%.

As for `Cc1cc(NC(=O)CN2CCCC2c2noc(C3CC3)n2)no1` (stereo not drawn), the cytotoxicity at 10 µM was -13%.

For the compound `Cc1nc(N(C)C)nc(-c2cccc(-c3ccn(CCCF)n3)c2)c1C`, the cytotoxicity at 10 µM was 3.7%.

`OC1CCCN(Cc2ccc(F)c3cccnc23)C1` (stereo not drawn): the cytotoxicity at 10 µM was determined as 4.75%.

With `CCCOc1ccc(C(=O)N2CC[C@@H]3CC[C@H](C2)N3)cc1Cl`, the cytotoxicity at 10 µM is -6.94%.

With `Cc1nnc(NC(=O)c2c3c(nn2C2CCS(=O)(=O)C2)CCC3)s1` (stereo not drawn), the cytotoxicity at 10 µM was -14.2%.

On to `COCC(=O)NCCSCCOc1cccc(Br)c1`, for which the cytotoxicity at 10 µM is -9.2%.

As for `CCOC(C)C(=O)N1CCN(S(C)(=O)=O)CC1` (stereo not drawn), the cytotoxicity at 10 µM is -5.35%.

In the case of `O=C(Cn1cnc2sccc2c1=O)NCCc1nnc2ccccn12`, the cytotoxicity at 10 µM came to 3.57%.

In the case of `CCCn1nccc1-c1cc(C2CCN(S(C)(=O)=O)CC2)nc(C)n1`, the cytotoxicity at 10 µM was -10.7%.

In the case of `Cc1ccc(CNCc2nccn2C)c(OCC2CC2)c1`, the cytotoxicity at 10 µM was -4.52%.

Consider `COc1nn(C)cc1C(=O)N1CCC(c2nnc(C3CC3)o2)CC1`, for which the cytotoxicity at 10 µM is 5.14%.

Regarding `O=C(c1ccoc1)N1CCC2(CCC(=O)N2Cc2ccncc2)CC1`, the cytotoxicity at 10 µM is -1%.

On to `O=C(c1cscn1)N1CC[C@@H]2[C@@H]1CCN2CC1CCOC1` (stereo partly drawn), for which the cytotoxicity at 10 µM was -2.36%.

As for `Cc1ncc2c(n1)CN(Cc1nc(-c3cccs3)no1)CC2`, the cytotoxicity at 10 µM was -9.8%.
